Tests used:
SMARCA4(BD)-HiBiT = assay: HiBiT CETSA of SMARCA4; assay type: cell-based; conditions: for luminescence of SMARCA4(BD)-HiBiT: OCI/AML-2 cells, 37 °C
In short: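 SMARCA4 bromodomain (residues 1426-1531) fused to HiBiT, stably expressed in OCI/AML-2 cells (alpha-MEM, 20% FBS) by lentiviral spinoculation: 2,000 rpm, 1 h, room temperature, 8 μg/mL polybrene. Cells were drug-treated at 37 °C without heating. Raw luminescence was read after adding Nano-Glo HiBiT lytic detection reagent.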

ENL(YEATS)-HiBiT [1] = assay: HiBiT CETSA; assay type: cell-based
full-length ENL-HiBiT = assay: HiBiT CETSA melt curve of full-length ENL-HiBiT; assay type: cell-based; conditions: HEK293T cells
AF9(YEATS)-HiBiT = assay: ITDR at 37 °C of AF9; assay type: cell-based; conditions: OCI/AML-2 cells, 1 hour
ENL(YEATS)-HiBiT [2] = assay: HiBiT CETSA performed on pre-lysed cells; conditions: cells lysed first, then treated; 37 °C
ENL YEATS [3] = molecular target: T1, ENL YEATS (Homo sapiens, UniProt Q03111); assay: HTRF histone-binding assay, ENL YEATS with H3K27cr
T1 sequence (Q03111 1-148): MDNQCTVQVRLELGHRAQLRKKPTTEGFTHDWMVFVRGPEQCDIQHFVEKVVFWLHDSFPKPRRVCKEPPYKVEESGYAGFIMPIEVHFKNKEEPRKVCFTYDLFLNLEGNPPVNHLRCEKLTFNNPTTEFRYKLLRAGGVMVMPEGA
In short: (§1)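 HTRF in 25 mM HEPES pH 7, 20 mM NaCl, 0.2% Pluronic F-127, 0.05% BSA, with 1 nM Eu-anti-His antibody and 8.9 nM APC-streptavidin. ENL: recombinant His-tagged ENL YEATS(1-148), 5 nM, with 13.3 nM biotinylated H3(13-32)K27cr. AF9: purchased AF9 YEATS, 5 nM, with 100 nM of the same peptide. Compound pin-transferred, incubated ≥2 h; 337 nm excitation, 665/620 nm ratio; percent inhibition scaled to vehicle (max) and no-peptide (min) wells.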

AF9 YEATS = molecular target: T2, AF9 YEATS (Homo sapiens, UniProt P42568); assay: HTRF histone-binding assay, AF9 YEATS with H3K27cr; conditions: read-out: IC50, HTRF AF9 YEATS crotonyl-lysine recognition
T2 sequence (P42568 1-138 limits assumed): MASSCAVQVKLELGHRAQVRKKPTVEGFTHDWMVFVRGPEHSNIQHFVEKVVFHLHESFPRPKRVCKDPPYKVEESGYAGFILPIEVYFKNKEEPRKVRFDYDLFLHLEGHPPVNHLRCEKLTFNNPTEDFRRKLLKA
In short: as §1

BRD4 bromodomain 1 (BD1) = assay: HTRF histone-binding assay, BRD4 BD1 with tetra-acetyl H4
In short: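 BRD4 BD1 (purchased, 10 nM) with 13.3 nM tetra-acetylated H4. Buffer was 25 mM HEPES pH 7, 20 mM NaCl, 0.2% Pluronic F-127, 0.05% BSA; detection used 1 nM Eu-anti-His antibody plus 8.9 nM APC-streptavidin. Compound added by pin tool and incubated 2 h or more. Read at 337 nm excitation as the 665/620 nm emission ratio; percent inhibition relative to vehicle (maximum) and no-peptide (minimum) controls.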

YEATS4/GAS41 = assay: Biolayer interferometry, immobilized biotin-YEATS4; assay type: binding; conditions: BLI
endogenous ENL protein = assay: Immunoblot-based CETSA on endogenous ENL; assay type: cell-based; conditions: 80 μM, OCI/AML-2 cells, 1 hr
In short: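 CETSA on endogenous ENL followed a previously published protocol. Immunoblot detection used an anti-ENL rabbit monoclonal antibody (D9M4B) and an anti-GAPDH mouse monoclonal antibody (6C5).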

ENL YEATS [4] = molecular target: T1, ENL YEATS; assay: MALDI-TOF mass spectrometry for covalent adducts; conditions: high-resolution MALDI-TOF

## O=C(/C=C/N1C[C@H]2C[C@@H]1CN2c1ccccn1)c1ccccc1O [PFI-3]
SMARCA4(BD)-HiBiT; ITDR
  concentration required to elevate the luminescence from SMARCA4(BD)-HiBiT: 80 µM
SMARCA4(BD)-HiBiT
  luminescence of SMARCA4(BD)-HiBiT: able to elevate luminescence

## C[C@H]1CCCN1Cc1nc2cc(NC(=O)c3ccc4c(cnn4C)c3)ccc2[nH]1 [SGC-iMLLT]
ENL(YEATS)-HiBiT [1]; 37 °C, HEK293T cells, 1 hour
  ITDR luminescence, wild-type ENL YEATS: dose-responsive increases in luminescence
ENL(YEATS)-HiBiT [1]; HEK293T cells, 1-hour treatment, luminescence normalized to 37 °C
  CETSA melt curve of ENL(YEATS)-HiBiT: rightward shift
full-length ENL-HiBiT
  luminescence-based melt curve of full-length ENL-HiBiT: did not affect
AF9(YEATS)-HiBiT
  ITDR luminescence, AF9(YEATS)-HiBiT: dose-dependent increases in luminescence
SMARCA4(BD)-HiBiT
  luminescence of SMARCA4(BD)-HiBiT: no such effect
ENL(YEATS)-HiBiT [2]
  luminescence of ENL(YEATS)-HiBiT in cell lysates: luminescence was increased

## O=C(/C=C/c1ccc(-n2ccnc2)cc1)N1CCN(C(=O)c2ccco2)CC1 [sCGT990]
ENL(YEATS)-HiBiT [1]; living cells, dose-response
  concentration required to reliably elevate ENL(YEATS)-HiBiT luminescence: 80 µM
ENL YEATS [3]
  IC50, HTRF ENL YEATS association with H3K27cr: 19 µM
AF9 YEATS
  IC50: 62 µM
BRD4 bromodomain 1 (BD1)
  inhibition of BRD4 BD1 association with tetra-acetyl H4: does not inhibit
YEATS4/GAS41
  binding to YEATS4/GAS41: does not efficiently bind
Endogenous ENL protein
  stabilization of endogenous ENL by immunoblot-based CETSA: weak, if any, stabilization
ENL YEATS [4]
  covalent adducts with ENL YEATS: unable to identify covalent adducts

## crotonylated histone peptide: peptide substrate, H3K27cr, used to treat cell lysates
ENL(YEATS)-HiBiT [2]
  luminescence of ENL(YEATS)-HiBiT in cell lysates: luminescence was increased
